Measurements published in article PMC8811894 (ACS Omega, 2022).
Like-named read-outs stand apart in the source and are kept apart here.

How the values were obtained:
[1] = test system: T-47D human breast carcinoma cells; assay: MTT cell toxicity assay; assay type: cell-based; conditions: for GI50: 72 h, read-out: cancer cell growth inhibition, GI50; for times more potent than PrTPP: MTT test
Outline: (§1)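 Cells were seeded at 5 × 10^3/well in medium with 10% FBS and kept at 37 °C, 5% CO2. Media: DMEM for A549 and A375; EMEM for DU145; F-12K for PC-3; McCoy's 5a for HCT-116 and SK-OV-3; RPMI-1640 + insulin 0.2 Units/mL for T-47D. Test compound came from DMSO stocks, with tubercidin as positive control. MTT at 0.5 mg/mL final was added for 2–3 h at 37 °C, then absorbance read at 570 nm. Three repeats; GI50 from sigmoidal fit.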

[2] = test system: HCT-116 human colon epithelial colorectal carcinoma cells; assay: MTT cell toxicity assay; assay type: cell-based; conditions: read-out: cancer cell growth inhibition, GI50
Outline: as §1

[3] = test system: HCT-116 human colon epithelial colorectal carcinoma cells; assay: Click-iT-EdU Alexa Fluor 488 cell proliferation assay; assay type: cell-based; conditions: read-out: DNA synthesis inhibition, GI50
Outline: (§2)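 Cells were seeded at 800/well in medium with 10% FBS under 5% CO2. HCT-116 grew in McCoy's 5a and T-47D in RPMI-1640 + insulin 0.2 Units/mL. Test compound came from DMSO stocks, with tubercidin as positive control. After 72 h, EdU was added for 2.5 h at 37 °C. Cells were fixed in 4% paraformaldehyde (30 min, RT) and stained with Hoechst 33342. Click-iT Alexa Fluor 488 reaction ran 1 h at RT in the dark. Plates were read by high-content imaging; value from sigmoidal fit.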

[4] = test system: A549 human lung epithelial carcinoma cells; assay: MTT cell toxicity assay; assay type: cell-based; conditions: read-out: cancer cell growth inhibition, GI50
Outline: as §1

[5] = test system: SK-OV-3 human ovary ascites epithelial adenocarcinoma cells; assay: MTT cell toxicity assay; assay type: cell-based; conditions: read-out: cancer cell growth inhibition, GI50
Outline: as §1

[6] = test system: DU145 human prostate epithelial carcinoma cells; assay: MTT cell toxicity assay; assay type: cell-based; conditions: read-out: cancer cell growth inhibition, GI50
Outline: as §1

[7] = test system: PC-3 human prostate epithelial adenocarcinoma grade IV cells; assay: MTT cell toxicity assay; assay type: cell-based; conditions: 72 h, read-out: cancer cell growth inhibition, GI50
Outline: as §1

[8] = test system: A375 human skin epithelial malignant melanoma cells; assay: MTT cell toxicity assay; assay type: cell-based; conditions: read-out: cancer cell growth inhibition, GI50
Outline: as §1

[9] = test system: T-47D human breast carcinoma cells; assay: Click-iT-EdU Alexa Fluor 488 cell proliferation assay; assay type: cell-based; conditions: for GI50: 72 h, read-out: DNA synthesis inhibition, GI50; for times more potent than PrTPP: Click-iT-EdU test
Outline: as §2

[10] = test system: panel of 60 human cancer cell lines; assay: NCI60 screen, SRB assay, panel mean; assay type: cell-based; conditions: for NCI60 screen mean GI, %: single-dose inhibition of cell growth at 10 μM; for GI50: Homo sapiens, read-out: NCI60 screen mean GI50
Outline: (§3)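 Tested on the 60-line human cancer panel by sulforhodamine B assay. The dye binds cell protein under mildly acidic conditions and is extracted with basic medium; bound dye is taken as a proxy for cell mass. A single-dose test at 10 μM gives % growth inhibition; a five-dose test gives GI50.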

sea urchin embryos = assay: Phenotypic sea urchin embryo assay; assay type: in vivo, Paracentrotus lividus
MDA-MB-468 = assay: NCI60 SRB screen; assay type: cell-based, human; conditions: NCI60 single dose, MDA-MB-468 breast cancer
Outline: as §3

SK-MEL-5 = assay: NCI60 SRB screen; assay type: cell-based, human; conditions: NCI60 single dose, SK-MEL-5 melanoma
Outline: as §3

Compound	GI50 ([1]; Homo sapiens, T47D) [µM]	GI50 ([2]; Homo sapiens, HCT-116, 72 h) [µM]	GI50 ([3]; Homo sapiens, HCT-116, 72 h) [µM]	GI50 ([4]; Homo sapiens, A549, 72 h) [µM]	GI50 ([5]; Homo sapiens, SK-OV-3, 72 h) [µM]	GI50 ([6]; Homo sapiens, DU-145, 72 h) [µM]	GI50 ([7]; Homo sapiens) [µM]	GI50 ([8]; Homo sapiens, A-375, 72 h) [µM]	GI50 ([9]; Homo sapiens, T47D) [µM]	NCI60 screen mean GI, % [10] [%]	other results
C=CCc1cc(OC)c2c(c1OC)OCO2 [1a, Apiol]	70.7 ± 9.9	> 250	> 250	> 250	> 250	> 250	> 250	> 250	> 250		
COc1cc(CCCO)c(OC)c2c1OCO2 [4a, 3-(4,7-Dimethoxy-1,3-benzodioxol-5-yl)propan-1-ol]	> 250	> 250	> 250	> 250	> 250	> 250	> 250	> 250	> 250	0	
COc1c(CCCO)cc2c(c1OC)OCO2 [4b, 3-(6,7-Dimethoxy-1,3-benzodioxol-5-yl)propan-1-ol]	> 250	> 250	> 250	> 250	> 250	> 250	> 250	> 250	> 250	0	
COc1cc(CCCO)cc2c1OCO2 [4c, 3-(7-Methoxy-1,3-benzodioxol-5-yl)propan-1-ol]	> 250	> 250	> 250	> 250	> 250	> 250	> 250	> 250	> 250	0	
COc1cc(CCCO)c(OC)c(OC)c1OC [4d, 3-(2,3,4,5-Tetramethoxyphenyl)propan-1-ol]	> 250	> 250	> 250	> 250	> 250	> 250	> 250	> 250	> 250	0	
COc1cc(CCC[P+](c2ccccc2)(c2ccccc2)c2ccccc2)c(OC)c2c1OCO2.[I-] [7a, [3-(4,7-Dimethoxy-1,3-benzodioxol-5-yl)propyl](triphenyl)phosphonium Iodide]	0.089 ± 0.008	0.263 ± 0.033	0.367 ± 0.05	3 ± 0.21	2.42 ± 0.43	2.86 ± 0.4	0.552 ± 0.03	0.627 ± 0.085	0.104 ± 0.007		times more potent than PrTPP ([1]; T-47D): 26.9 times; GI50 [10]: 1.66 µM; times more potent than PrTPP ([9]; T-47D): 33.2 times
COc1c(CCC[P+](c2ccccc2)(c2ccccc2)c2ccccc2)cc2c(c1OC)OCO2.[I-] [7b, [3-(6,7-Dimethoxy-1,3-benzodioxol-5-yl)propyl](triphenyl)phosphonium Iodide]	0.107 ± 0.004	0.229 ± 0.027	0.405 ± 0.036	4.64 ± 0.37	6.62 ± 0.13	3.26 ± 0.36	0.555 ± 0.049	0.491 ± 0.019	0.118 ± 0.007		times more potent than PrTPP ([1]; T-47D): 22.3 times; GI50 [10]: 1.58 µM; times more potent than PrTPP ([9]; T-47D): 29.2 times
COc1cc(OCCCCCC[P+](c2ccccc2)(c2ccccc2)c2ccccc2)c(OC)c2c1OCO2.[Br-] [compound 11, {6-[(4,7-Dimethoxy-2H-1,3-benzodioxol-5-yl)oxy]hexyl}(triphenyl)phosphonium Bromide]	0.421 ± 0.013	1.95 ± 0.21	2.83 ± 0.37	0.463 ± 0.042	24.6 ± 2	20.8 ± 1.3	0.258 ± 0.026	1.93 ± 0.077	0.606 ± 0.06		effect on sea urchin embryo development (in words) (sea urchin embryos; in vivo): moderate antiproliferative effect on the sea urchin embryos
COc1cc(COC(=O)CCCCC[P+](c2ccccc2)(c2ccccc2)c2ccccc2)c(OC)c2c1OCO2.[Br-] [compound 16, {6-[(4,7-Dimethoxy-2H-1,3-benzodioxol-5-yl)methoxy]-6-oxohexyl}(triphenyl)phosphonium Bromide]	0.43 ± 0.88	1.07 ± 0.02		18.5 ± 0.67	10.2 ± 0.19	14.1 ± 0.37	4.18 ± 0.13	3.43 ± 0.08		49.2	number of cancer cell lines with 80–100% growth inhibition ([10]; NCI60 single dose 10 μM): nine
COc1cc(CNC(=O)CCCCC[P+](c2ccccc2)(c2ccccc2)c2ccccc2)c(OC)c2c1OCO2.[Br-] [compound 17, (6-{[(4,7-Dimethoxy-2H-1,3-benzodioxol-5-yl)methyl]amino}-6-oxohexyl)(triphenyl)phosphonium Bromide]	0.256 ± 0.08	1.05 ± 0.01		9.96 ± 0.22	18.9 ± 2.86	11.3 ± 0.75	2.15 ± 0.04	2.78 ± 0.17		35.8	number of cancer cell lines with 80–100% growth inhibition ([10]; NCI60 single dose 10 μM): three
[3-(7-Methoxy-1,3-benzodioxol-5-yl)propyl](trimethyl)phosphonium Iodide [7c]										63.9	effect at 10 μM (in words) (MDA-MB-468): lethal effect; times more potent than PrTPP ([1]; T-47D): 239 times; GI50 ([1]; T-47D, MTT assay): 0.01 ± 0.0005 µM; GI50 ([2]; HCT-116, MTT assay, 72 h): 0.331 ± 0.039 µM; GI50 ([3]; HCT-116, Click-iT-EdU, 72 h): 0.22 ± 0.03 µM; effect at 10 μM (in words) (SK-MEL-5): lethal effect; GI50 ([4]; A549, MTT assay, 72 h): 12.2 ± 0.61 µM; GI50 ([5]; SK-OV-3, MTT assay, 72 h): 11 ± 1.4 µM; GI50 ([6]; DU145, MTT assay, 72 h): 5.12 ± 0.66 µM; GI50 ([7]; PC-3, MTT assay): 0.41 ± 0.04 µM; number of cancer cell lines with growth inhibited by more than 80% ([10]; NCI60 single dose 10 μM): 18; GI50 ([8]; A375, MTT assay, 72 h): 1.08 ± 0.06 µM; cleavage alteration, EC (sea urchin embryos; effective threshold concentration, fertilized eggs exposed): >4 µM; times more potent than PrTPP ([9]; T-47D): 138 times; GI50 ([9]; T-47D, Click-iT-EdU): 0.025 ± 0.002 µM
